Read-outs that look alike come from different tables or passages of the source.
Legend:
Cdc42 = Cdc42 (Homo sapiens, UniProt P60953); conditions: 50 mM (results not shown)
RhoGDIα [1] = molecular target: T1, RhoGDIα (Homo sapiens, UniProt P52565); format: binding
T1 sequence (P52565 1-204): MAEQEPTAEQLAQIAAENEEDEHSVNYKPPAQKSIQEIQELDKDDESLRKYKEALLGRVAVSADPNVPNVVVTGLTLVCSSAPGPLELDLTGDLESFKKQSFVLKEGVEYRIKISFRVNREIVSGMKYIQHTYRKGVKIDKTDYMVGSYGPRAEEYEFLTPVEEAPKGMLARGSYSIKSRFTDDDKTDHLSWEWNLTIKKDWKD
In short: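 For n-alkanols, halothane was equilibrated first, then alkanol titrated from stocks while emission at 330 nm was tracked; buffer-only additions controlled for halothane evaporation. For AGGC (0–300 µM), 30 min preincubation ±1 mM halothane in gas-tight syringes, then dilution into cuvette. Recovery […] fitted by Hill-type equation (EC50, Fmax, h).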

RhoGDIα–Cdc42 complex = molecular target: T2, RhoGDIα–Cdc42 complex (Homo sapiens, UniProt P52565); format: biochemical; conditions: for Cdc42–RhoGDIα Dissociation h / effect on association of Cdc42 with membranes (Req,Cdc42): with EDTA and GMPPNP; for Cdc42–RhoGDIα Dissociation h: fit to Eq. 6
T2 sequence (P52565 1-204): T1 sequence (P52565 1-204)
In short: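 SPR on L1 chip at 25°C. Running buffer 10 mM HEPES pH 7.4, 150 mM NaCl. Surface cleaned with 10 mM CHAPS; POPC/POPS (4:1) 100 nm LUV captured at 5 µL/min for 15 min; conditioned with 10 mM glycine pH 1.5 and 10 mM NaOH. RhoGDIα–Cdc42 complex typically 0.5 µM in Buffer A with 50 µM GMPPNP and n-alkanol. 14.3 mM EDTA initiated exchange and dissociation. Req from first-order fits versus complex concentration.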

RhoGDIα [2] = molecular target: T1, RhoGDIα; experiment: Photo-affinity labeling of RhoGDIα with azialcohols, LC-MSMS; format: binding
RhoGDIα [3] = molecular target: T1, RhoGDIα; format: binding; remark: listed apart in the source
In short: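 RhoGDIα at 500 nM in 2.8 mL Buffer B (pH 7.5 Tris) in screw-top sealed cuvette with minimal headspace; halothane 0–800 µM; 60 min at room temperature. Steady-state tryptophan emission spectra, excitation 295 nm. Quenching taken as FQ/F0, averaging >10 points at the emission maximum. Fitted to Eq. 1 for Kd, h and maximal quenching.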

[4] = read-out: Halothane Binding EC50, 0.2 mM halothane, RhoGDIα 500 nM, fit to Eq. 2
[5] = read-out: Halothane Binding KI, 0.2 mM halothane, calculated using Eq. 3

Chain of Cdc42 (P60953 whole entry): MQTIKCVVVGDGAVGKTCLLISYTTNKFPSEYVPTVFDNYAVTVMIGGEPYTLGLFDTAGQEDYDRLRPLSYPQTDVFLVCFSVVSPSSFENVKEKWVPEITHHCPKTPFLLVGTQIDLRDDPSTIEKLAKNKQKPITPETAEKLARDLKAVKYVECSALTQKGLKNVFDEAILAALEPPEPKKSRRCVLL

CCCCO [n=4, n-butanol]
effect on rate and extent of exchange of MANT-GDP for GDP (Cdc42): neither the rate nor the extent of exchange of MANT-GDP for GDP were affected
Fmax for displacement of halothane (RhoGDIα [1]; 0.1 mM halothane): 0.55 ± 0.06
h for displacement of halothane (RhoGDIα [1]; 0.1 mM halothane): 1.0 ± 0.4
Fmax for displacement of halothane (RhoGDIα [1]; 0.2 mM halothane): 0.59 ± 0.04
h for displacement of halothane (RhoGDIα [1]; 0.2 mM halothane): 1.1 ± 0.2
Halothane Binding Fmax (RhoGDIα [1]; 0.2 mM halothane, fit to Eq. 2): 51 ± 4
Halothane Binding h (RhoGDIα [1]; 0.2 mM halothane, fit to Eq. 2): 1.1 ± 0.1
Fmax for displacement of halothane (RhoGDIα [1]; 0.5 mM halothane): 0.59 ± 0.05
h for displacement of halothane (RhoGDIα [1]; 0.5 mM halothane): 1.0 ± 0.1
Fmax for displacement of halothane (RhoGDIα [1]; 1.0 mM halothane): 0.65 ± 0.08
h for displacement of halothane (RhoGDIα [1]; 1.0 mM halothane): 1.2 ± 0.2
Hill coefficient h (RhoGDIα [1]; independent of halothane concentration or chain length): ~ 1
EC50 (RhoGDIα [1]; read-out: EC50 for displacement of halothane, 0.1 mM halothane): 3 ± 1 mM
EC50 (RhoGDIα [1]; read-out: EC50 for displacement of halothane, 0.2 mM halothane): 11 ± 3 mM
EC50 (RhoGDIα [1]; read-out: EC50 for displacement of halothane, 0.5 mM halothane): 22 ± 5 mM
EC50 (RhoGDIα [1]; read-out: EC50 for displacement of halothane, 1.0 mM halothane): 52 ± 8 mM
EC50 (RhoGDIα [1]; [4]): 10 ± 3 mM
Ki (RhoGDIα [1]; [5]): 4.2 ± 1.2 mM
effect on association of Cdc42 with membranes (RhoGDIα–Cdc42 complex; in the absence of EDTA and GMPPNP): negligible effects
Cdc42–RhoGDIα Dissociation h (RhoGDIα–Cdc42 complex): 1.5 ± 0.3

CC1(CCO)N=N1 [3-azibutanol]
Lowest 3-azialcohol concentration where photoincorporation was detected (RhoGDIα [2]; AGGC +): 100 µM
Residue photolabeled / photolabeled peptide (RhoGDIα [2]; AGGC –): Photolabeled peptide not detected

CCCCCCO [n-hexanol]
effect on halothane-induced tryptophan quenching (RhoGDIα [1]; 0.2 mM halothane): did not reach saturation within the concentration range used
effect on association of Cdc42 with membranes (Req,Cdc42) (RhoGDIα–Cdc42 complex): unaffected

CCCCCCCO [n-heptanol]
effect on halothane-induced tryptophan quenching (RhoGDIα [1]; 0.2 mM halothane): negligible effects
effect on association of Cdc42 with membranes (Req,Cdc42) (RhoGDIα–Cdc42 complex): unaffected

CCCO [n=3]
Halothane Binding Fmax (RhoGDIα [1]; 0.2 mM halothane, fit to Eq. 2): 40 ± 9
Halothane Binding h (RhoGDIα [1]; 0.2 mM halothane, fit to Eq. 2): 1.2 ± 0.2
EC50 (RhoGDIα [1]; [4]): 48 ± 4.5 mM
Ki (RhoGDIα [1]; [5]): 20 ± 2 mM

CCCCCC1(CCO)N=N1 [3-azioctanol]
Lowest 3-azialcohol concentration where photoincorporation was detected (RhoGDIα [2]; AGGC +): 10 µM
Lowest 3-azialcohol concentration where photoincorporation was detected (RhoGDIα [2]; AGGC –): 10 µM
photolabeling of E193 (RhoGDIα [2]; at levels up to 1 mM): not photolabeled

CCO [n=2, ethanol]
Halothane Binding h (RhoGDIα [1]; 0.2 mM halothane, fit to Eq. 2): 1.4 ± 0.4
EC50 (RhoGDIα [1]; [4]): 100 ± 58 mM
Ki (RhoGDIα [1]; [5]): 42 ± 24 mM
Cdc42–RhoGDIα Dissociation h (RhoGDIα–Cdc42 complex): 1.2 ± 0.2

FC(F)(F)C(Cl)Br (stereo not shown) [halothane, 2-bromo-2-chloro-1,1,1-trifluoroethane]
Kd (RhoGDIα [3]): 0.147 ± 0.007 mM
blue shift in the emission maxima (RhoGDIα [3]; dose dependent, halothane 0–800 µM): ~ 2 nm
Hill coefficient h for halothane binding (RhoGDIα [3]; fit to Eq. 1): 0.91±0.2
plateau tryptophan fluorescence intensity, of the original signal (RhoGDIα [3]; halothane 0–800 µM): ~ 30%

CC(=O)N[C@@H](CSC/C=C(\C)CC/C=C(\C)CC/C=C(\C)CCC=C(C)C)C(=O)O [AGGC, N-acetyl geranylgeranyl cysteine]
effect on RhoGDIα tryptophan fluorescence in the absence of halothane (RhoGDIα [1]; control without halothane (results not shown)): unaffected
Ki (RhoGDIα [1]; read-out: KI for the displacement of halothane, from EC50 by Eq. 3): 0.01 mM

Source: PMC4556268 (Biochemistry, 2008)
